Screening data deposited in PubChem BioAssay by several laboratories.
HCV core dimer – blocks dimerization of HCV core protein. AID 1899. TR-FRET GST/Flag-core106 dimerization, 1536-well. inhibition, % at 5 µM. 300,000 tested, 0.33% active;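 active means inhibition above the mean of all tested compounds plus 3 SD, set per screening campaign, cut at about 45% in these data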
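Assay system – GST-tagged and Flag-tagged HCV core protein residues 1-106 · Quantity – core106 proteins, GST 13.5 nM and Flag 17 nM · Benchmarks – unlabelled core106 and no-GST-core106 wells · Read-out basis – percent inhibition of core106 dimerization signal · Detection – time-resolved FRET, ex 340 nm, em 617 and 671 nm · Schedule – 4 h at 22.5 °C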
ALR H2O2 inh – human ALR oxidase inhibition via reduced H2O2. P55789. purified ALR, DTT oxidation, H2O2 HRP-luminol luminescence. inhibition, % (test concentration not listed). 290,000 tested, 3.8% active. AID 485317;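 active means mean replicate inhibition above about 79%, with every replicate also reaching it, limit read from the data; inconclusive means only one of the two criteria met; inactive means mean below limit and not every replicate reaching it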
Target sequence (P55789 whole entry, looked up): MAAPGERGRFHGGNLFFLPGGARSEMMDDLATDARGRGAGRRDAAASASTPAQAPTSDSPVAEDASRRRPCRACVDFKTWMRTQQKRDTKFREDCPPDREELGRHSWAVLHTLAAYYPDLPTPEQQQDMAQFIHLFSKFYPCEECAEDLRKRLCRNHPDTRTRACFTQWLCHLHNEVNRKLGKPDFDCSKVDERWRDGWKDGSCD
NS3 helicase inh – HCV NS3 helicase inhibition; NS3 helicase DNA unwinding, Cy5 molecular beacon fluorescence; inhibition, % at 10.9 µM; 290,000 tested, 0.56% active;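 active means inhibition above the mean of all tested compounds plus 3 SD, set per campaign, cut at about 35% in these data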
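Assay system: hepatitis C virus NS3 helicase domain fragment enzyme. Also added: annealed dual-labelled DNA beacon duplex, ATP-started. Timing: 1 h reaction at 25 °C, ATP-initiated. Technique: Cy5 fluorescence at 0 and 60 min, beacon hairpin quenching. Evaluation: % inhibition of unwinding. Replication: one well per compound.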
ZTA DNA inh – counter-screen for EBNA-1 inhibitors: inhibitors of Epstein-Barr virus ZTA. P03206. ZTA-DNA binding, fluorescence polarization. inhibition, % at 11 µM. 320,000 tested, 0.15% active; in the data active means inhibition above about 33%
Target sequence (P03206 whole entry, looked up): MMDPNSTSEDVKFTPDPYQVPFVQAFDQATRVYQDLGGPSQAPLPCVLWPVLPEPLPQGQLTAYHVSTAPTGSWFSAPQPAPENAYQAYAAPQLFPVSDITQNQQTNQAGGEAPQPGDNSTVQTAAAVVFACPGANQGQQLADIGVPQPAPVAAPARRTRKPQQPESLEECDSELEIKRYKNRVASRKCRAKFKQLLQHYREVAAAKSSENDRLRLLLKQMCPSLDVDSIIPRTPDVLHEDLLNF
M18AAP inhibitor – PfM18AAP enzyme inhibition; recombinant PfM18AAP, H-Glu-NHMec fluorogenic cleavage; inhibition, % at 7.35 µM; 290,000 tested, 1.2% active; AID 1822;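 active means inhibition above the campaign mean inhibition over all tested compounds plus 3 SD, cut at about 28% in these data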
EBNA-1 inh – blocks EBNA-1 binding to DNA; 300,000 tested, 0.34% active; inhibition, % at 14.8 µM; AID 1950; EBNA-1 DNA binding, fluorescence polarization; in the data active means inhibition above about 28%
Of the large screens only hits and unclear results are named; the others gave an inactive call. An excerpt weighted towards active compounds, which were near 5.2% of everything screened.

O=C(CCN1C(=O)/C(=C/c2cccs2)SC1=S)Nc1ccc(C(=O)O)c(O)c1	ALR H2O2 inh 79
O=C(N/N=C\c1cccc(Cl)c1)c1ccc(Cn2cccn2)o1	ALR H2O2 inh 88
CC1(C)Nc2ccccc2N(CC(=O)N2CCCCC2)C1=O	ALR H2O2 inh 98
CS(=O)(=O)c1nc(S(=O)(=O)c2ccc(Cl)cc2)c(NCCCN2CCOCC2)s1	none
Cc1ccc(NC(=O)CCCN2C(=O)/C(=C/C=C/c3ccccc3)SC2=S)cc1	HCV core dimer 57
CCN(CC)CCCNC(=O)c1cc(Cl)c(NC(=O)C2=C(C)OCCS2)cc1OC	none
O=C(Nc1cccc(Cl)c1)c1cc(S(=O)(=O)N2CCOCC2)cs1	none
COc1ccccc1NC(=O)CN1CC(=O)Nc2ccccc21	none
CC1(C)Cc2c(sc(NC(=O)c3ccco3)c2C(=O)O)CO1	none
O=C(NCCCN1CCCC1=O)C(=O)NCC1OCCN1S(=O)(=O)c1ccc(Cl)cc1 (stereo not drawn)	none
CCOC(=O)C1CCN(C(=O)c2ccc(S(=O)(=O)Nc3ccccc3OC)cc2)CC1	none (no result: HCV core dimer, NS3 helicase inh, M18AAP inhibitor, EBNA-1 inh)
O=C(NCc1cccnc1)c1ccc(COc2cccc3ccccc23)o1	HCV core dimer 61
O=C(CSc1ncc(S(=O)(=O)c2ccccc2)c(=O)[nH]1)Nc1ccccc1Cl	ALR H2O2 inh 78
CN(C)c1ccc(/C=N/n2cnn(Cc3ccccc3Cl)c2=S)cc1	none
Cn1c(CNS(=O)(=O)c2ccc(Br)cc2)n[nH]c1=S	ALR H2O2 inh 90.8
COc1ccc(-c2nc(CS(=O)(=O)CC(=O)NCc3ccccc3Br)c(C)o2)cc1	ALR H2O2 inh 98
O=C(NC(=S)N1CCCc2ccccc21)c1ccc(Cl)cc1	none
COc1ccccc1NC(=S)N1CCN(c2cccc(C)c2C)CC1	none
COc1ccc(C(=O)NCCc2c[nH]c3ccccc23)cc1OC	none
O=c1oc2ccccc2cc1-c1nc(-c2cccs2)cs1	none
O=C(NNc1ccccc1)/C(=C\c1cccnc1)NC(=O)c1ccccc1	ALR H2O2 inh 98.3
NS(=O)(=O)c1ccc(N/N=C/c2ccc(C(=O)O)cc2)c([N+](=O)[O-])c1	none
Cc1cc(NC(=O)Nc2ccccc2)n(C(C)(C)C)n1	none
CCOC(=O)c1sc(NC(=S)NC(=O)CC(C)C)cc1C	HCV core dimer 71
CCn1c(C)c(C(C)=O)c(NCc2ccccc2)nc1=S	ALR H2O2 inh 98
CN(C)c1ccc(CNC(=O)c2cc(S(=O)(=O)N3CCOCC3)cn2C)cc1	ALR H2O2 inh 97.6
Cc1nn(-c2ccccc2)cc1/C=N/NC(N)=S	ALR H2O2 inh 97
Cc1cccc(C(=O)Nc2cc(S(=O)(=O)N3CCOCC3)ccc2N2CCCCC2)c1	none (no result: HCV core dimer, ALR H2O2 inh, NS3 helicase inh, M18AAP inhibitor, EBNA-1 inh)
COc1ccc(NC(=O)c2cccnc2N2CCCC2)cc1	ALR H2O2 inh 99
CCCCOC(=O)c1ccc(NC(=O)CSC2=Nc3ccccc3C3CC=NN23)cc1 (stereo not drawn)	ALR H2O2 inh 100
CC1CCc2sc(-c3n[nH]c(=S)o3)cc2C1 (stereo not drawn)	ALR H2O2 inh 98
CC(C)(C)C(=O)N(Cc1ccc(Cl)cc1)c1cnccn1	none
CCc1ccccc1NC(=O)CCc1c(C)nn(-c2ccc(N3CCOCC3)nn2)c1C	none
COc1ccc(OCC(=O)OCC(=O)NCc2ccco2)cc1	none
COc1ccccc1NC(=O)c1cc2ccccc2o/c1=N\O	EBNA-1 inh 42.1 (no result: NS3 helicase inh, M18AAP inhibitor)
O=C1c2c(O)cc(O)cc2O[C@H](c2ccc(O)cc2)[C@H]1O	ALR H2O2 inh 87 (no result: NS3 helicase inh, M18AAP inhibitor)
CCCCC(CCC(=O)O)(C(=O)OCC)c1csc(N)n1 (stereo not drawn)	none
COc1ccc(C(=O)CCN2CCCC(C)C2)cc1 (stereo not drawn)	none
CCCCn1c(N)c(N(CC(C)C)C(=O)CSc2nnc(C)n2-c2ccc(OC)cc2)c(=O)[nH]c1=O	none (no result: NS3 helicase inh, M18AAP inhibitor)
COc1ccc(N2CCN(C(CNC(=O)c3ccc4c(c3)OCO4)c3cccnc3)CC2)cc1 (stereo not drawn)	ALR H2O2 inh 97
O=C(c1ccc2c(c1)N(Cc1ccc(F)cc1)CCS2)N1CCOCC1	ALR H2O2 inh 99
COC(=O)c1ccc(NC(=O)CSc2nncn2-c2ccccn2)cc1	ALR H2O2 inh 99
CC1(c2ccccc2)NC(=O)N(CC(=O)Nc2nnc(C3CC3)s2)C1=O (stereo not drawn)	none
COC(=O)c1ccc(C)c(NC(=O)CSc2sc3c(O)cc(=O)[nH]c3c2C#N)c1	ALR H2O2 inh inconclusive
CCOC(=O)C(=NC1CCS(=O)(=O)C1)NNc1ccccc1Cl (stereo not drawn)	ALR H2O2 inh 98.7
